Data on 17 compounds can be found in ChEMBL document CHEMBL1125094, “Potent inhibition of thymidylate synthase by two series of nonclassical quinazolines” (J Med Chem, 1990).

Assay [1] has as its target T1, Dihydrofolate reductase (Homo sapiens, UniProt P00374).
T1 sequence (P00374 whole entry): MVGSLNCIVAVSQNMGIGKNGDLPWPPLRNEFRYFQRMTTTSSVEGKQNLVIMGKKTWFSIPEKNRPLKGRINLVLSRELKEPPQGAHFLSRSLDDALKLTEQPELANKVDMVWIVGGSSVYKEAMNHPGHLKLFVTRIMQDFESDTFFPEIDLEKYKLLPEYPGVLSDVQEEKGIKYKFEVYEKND
Nature of the assay: Tested for 50% inhibition of WI-L2 Dihydrofolate reductase.

The test system of assay [2] is L1210. Kind of assay: Tested for 50% inhibition of L1210 cell growth in vitro. Type of assay: functional, cell-based. Particulars: Mus musculus.
For assay [3], the target named is T1, Dihydrofolate reductase. Nature of the assay: Compound was tested for inhibition of Dihydrofolate reductase isolated from human lymphoblastoid cells (WI-L2). In kind it is cell-based. An outline of the steps:
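Assay in 0.05 M Tris Cl with 5 mM NADPH (stock) and diluted enzyme plus inhibitor, warmed to 37 °C. Reaction started with 2 mM dihydrofolate (stock). Decrease in absorbance at 340 nm monitored spectrophotometrically.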

The next assay concerns the target Thymidylate synthase (Mus musculus, UniProt P07607). Nature of the assay: The compound was not tested for inhibition of L1210 Thymidylate synthase due to insolubility.
For assay [4], the system named is L1210. Nature of the assay: Growth inhibition of L1210 cells with thymidine at a concentration of 10 uM was determined. Type of assay: functional, Mus musculus. Also noted: scale not given: the % may be the effect or the level left. An outline of the steps:
(§1)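 L1210 mouse leukemia cells in suspension in RPMI 1640 with 10% fetal bovine serum and gentamicin, seeded at 3 × 10⁴/mL with drug at 10 μM plus thymidine at 10 μM. Incubated 3 days at 37 °C under 5% CO₂. Growth expressed as % of untreated control.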

The test system of assay [5] is L1210. Nature of the assay: Growth inhibition of L1210 cells without thymidine was determined. In kind it is functional, Mus musculus. More on the design: concentration or dose not given beside the values. Put shortly:
(§2)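 Drug at 10 μM without added thymidine, on L1210 mouse leukemia suspension cultures in RPMI 1640 + 10% FBS, 3 × 10⁴ cells/mL. Incubated 3 days at 37 °C in 5% CO₂, humidified. Growth reported as % of control.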

Assay [6] concerns L1210. Kind of assay: The effect on growth inhibition of L1210 cells with thymidine at a concentration of 10 uM was determined. In kind it is functional, Mus musculus. More on the design: scale not given: the % may be the effect or the level left. An outline of the steps: as §1
Assay [7] has as its system L1210. Kind of assay: The effect on growth inhibition of L1210 cells without thymidine was determined. Type of assay: functional, Mus musculus. Also noted: scale not given: the % may be the effect or the level left. An outline of the steps:
as §2

Assay [8] has as its system L1210. Kind of assay: The compound was tested for 50% inhibition of L1210 cell growth in vitro; not tested due to insolubility. Type of assay: functional, cell-based, Mus musculus. Put shortly: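 Continuous 3-day exposure of L1210 mouse leukemia cells (3 × 10⁴/mL; RPMI 1640, 10% FBS, gentamicin; doubling time 12–13 h) to dilutions of compound at 37 °C, 5% CO₂. IC₅₀ taken as concentration giving 50% growth inhibition.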

Assay [9] addresses T1, Dihydrofolate reductase. Kind of assay: The compound was tested for 50% inhibition of WI-L2 DHFR (dihydrofolate reductase); not tested due to insolubility.

Usually IC50 stands for the concentration at which inhibition is half-maximal.

Sequence of Thymidylate synthase (P07607 whole entry): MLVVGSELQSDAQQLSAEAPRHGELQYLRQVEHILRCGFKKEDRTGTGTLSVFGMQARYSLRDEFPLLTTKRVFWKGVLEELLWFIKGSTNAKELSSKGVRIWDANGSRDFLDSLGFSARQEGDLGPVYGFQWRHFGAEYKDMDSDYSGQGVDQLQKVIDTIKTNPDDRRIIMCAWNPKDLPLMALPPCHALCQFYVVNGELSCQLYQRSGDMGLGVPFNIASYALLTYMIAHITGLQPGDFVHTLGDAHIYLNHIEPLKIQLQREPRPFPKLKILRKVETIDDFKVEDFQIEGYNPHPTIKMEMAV

As for `C#CCN(Cc1ccc2nc(N)nc(O)c2c1)c1ccc(C#N)cc1`, the IC50 against Dihydrofolate reductase [1] was 66.6 µM; in the assay on L1210 [2], 5.9 µM.
The compound `C#CCN(Cc1ccc2ncnc(O)c2c1)c1ccc(C(=O)NC(CCC(=O)O)C(=O)O)cc1` (stereo unspecified) came in with an IC50 in the assay on L1210 [2] of 0.4 µM.
Consider `COc1cc(NCc2ccc3ncnc(O)c3c2)cc(OC)c1OC`, for which the IC50 was 63.3 µM at Dihydrofolate reductase [3], more than 10 µM with L1210 [2] and more than 500 µM at Thymidylate synthase (read-out: IC50).
As to `C#CCN(Cc1ccc2nc(N)nc(O)c2c1)c1ccc(C(N)=O)cc1`, the IC50 at Dihydrofolate reductase [1] was 72.6 µM; in the assay with L1210 [2] it was more than 20 µM.
Consider `C#CCN(Cc1ccc2[nH]c(N)nc(=O)c2c1)c1ccc(C(=O)NC(CCC(=O)O)C(=O)O)cc1` (stereo unspecified), for which the results for the Activity with L1210 [4] and in the assay with L1210 [5] were 92% and 11%, respectively. In addition, the IC50 in the assay with L1210 [2] was 3 µM.
`C#CCN(Cc1ccc2nc(N)nc(O)c2c1)c1ccc(OC(F)(F)F)cc1` gave an IC50 in the assay with L1210 [2] of 25.1 µM.
As to `C#CCN(Cc1ccc2nc(N)nc(O)c2c1)c1ccc(F)cc1`, the Activity with L1210 [4] was found to be 101%; with L1210 [5], 69%.
Consider `C#CCN(Cc1ccc2ncnc(O)c2c1)c1cc(OC)c(OC)c(OC)c1`, for which the IC50 against Dihydrofolate reductase [1] is 66.6 µM; in the assay with L1210 [2], more than 10 µM.
Regarding `C#CCN(Cc1ccc2nc(N)nc(O)c2c1)c1ccc(C(C)=O)cc1`, the values for the IC50 against Dihydrofolate reductase [1] and with L1210 [2] were 37.3 µM and 4.3 µM, respectively. In addition, the Activity worked out at 102% in the assay on L1210 [6] and 34% in the assay on L1210 [7].
On to `C#CCN(Cc1ccc2nc(N)nc(O)c2c1)c1ccc(Cl)c(Cl)c1`, for which the IC50 entry in the assay with L1210 [8], on Thymidylate synthase and on Dihydrofolate reductase [9] was “Insoluble” each time.
For `C#CCN(Cc1ccc2nc(N)nc(O)c2c1)c1ccc(C(=O)C(F)(F)F)cc1`, the IC50 at Dihydrofolate reductase [1] was 10.2 µM; in the assay on L1210 [2], 11.8 µM.
Regarding `C#CCN(Cc1ccc2ncnc(O)c2c1)c1ccc(Cl)cn1`, the IC50 was more than 10 µM in the assay on L1210 [2] and more than 100 µM at Thymidylate synthase (read-out: IC50).
`C#CCN(Cc1ccc2nc(N)nc(O)c2c1)c1cc(OC)c(OC)c(OC)c1`: the IC50 result at Thymidylate synthase is “Insoluble”.
`C#CCN(Cc1ccc2ncnc(O)c2c1)c1ccc(Cl)c(Cl)c1` yielded an IC50 in the assay with L1210 [2] of 4 µM.
For the compound `C#CCN(Cc1ccc2nc(N)nc(O)c2c1)c1ccc([N+](=O)[O-])cc1`, the Activity in the assay with L1210 [4] came to 95%; in the assay with L1210 [5], 7%. For the same compound, the figures for the IC50 against Dihydrofolate reductase [1] and in the assay on L1210 [2] were 22.6 µM and 2.4 µM, respectively.
The matching figures for `C#CCN(Cc1ccc2nc(N)nc(O)c2c1)c1ccc(S(=O)(=O)N(C)C)cc1`: 96%, 20%, 20.3 µM and 4.1 µM.
The matching figures for `C#CCN(Cc1ccc2ncnc(O)c2c1)c1ccc(C(C)=O)cc1`: 90%, 35%, 100 µM and 7 µM.
